{"data": "Assay results from different studies", "target": "D(2) dopamine receptor (DRD2, Homo sapiens, UniProt P14416)", "note": "Each line is one published result; the experiments were not run side by side."}
{"SMILES": "Clc1cncc(OC[C@@H]2CN(CCN3CCc4ccccc43)CCO2)c1", "effect on": "ligand displacement", "technique": "radioligand", "concentration": "10 µM", "quantity": "inhibition", "result": "60%"}
{"SMILES": "CN1CCN(C(=O)C(C)(C)c2ccc(C(=O)Nc3cn4cc(-c5cc(C(C)(C)C)cc(C(C)(C)C)c5)ccc4n3)cc2)CC1", "effect on": "ligand displacement", "concentration": "10 µM", "quantity": "inhibition", "result": "57.5%"}
{"SMILES": "Cc1ccc(OC[C@@H]2CN(CCN3CCc4ccccc43)CCO2)cn1", "effect on": "ligand displacement", "technique": "radioligand", "concentration": "10 µM", "quantity": "inhibition", "result": "18.8%"}
{"SMILES": "COc1cc(OC)c(OC)cc1CN1CCN(Cc2c[nH]c3ccccc23)CC1", "effect on": "enzyme activity", "action": "inhibitor", "concentration": "10 µM", "quantity": "inhibition", "result": "34.6%"}
{"SMILES": "CCC(=NO)C(C)=Cc1ccc(F)c(C)c1", "effect on": "ligand displacement", "concentration": "10 µM", "quantity": "inhibition", "result": "-6.57%"}
{"SMILES": "O=C1c2ccccc2CCN1CCCCN1CCN(c2ccccn2)CC1", "effect on": "ligand displacement", "technique": "radioligand", "concentration": "10 µM", "quantity": "inhibition", "result": "86.6%"}
{"SMILES": "CCS(=O)(=O)c1cc2cc(C[C@](O)(CC(C)(C)c3ccc(F)cc3C(N)=O)C(F)(F)F)[nH]c2cn1", "effect on": "ligand displacement", "concentration": "10 µM", "quantity": "inhibition", "result": "-12.2%"}
{"SMILES": "Cc1ccnc(OC[C@H]2CN(CC(=O)N3CCc4ccccc43)CCO2)c1", "effect on": "ligand displacement", "technique": "radioligand", "concentration": "10 µM", "quantity": "inhibition", "result": "-7.3%"}
{"SMILES": "NS(=O)(=O)c1ccc(CCNCc2ccc(OCc3cccs3)cc2)cc1", "effect on": "enzyme activity", "action": "inhibitor", "concentration": "10 µM", "quantity": "inhibition", "result": "23.9%"}
{"SMILES": "CC(=O)C1=C(C)N(c2cccc(C(F)(F)F)c2)C(=O)N[C@H]1c1ccc(C#N)nc1", "effect on": "ligand displacement", "concentration": "10 µM", "quantity": "inhibition", "result": "-1.53%"}
{"SMILES": "Nc1nonc1C(=O)NCCNCc1cccc(OCc2ccccc2F)c1", "effect on": "enzyme activity", "action": "inhibitor", "concentration": "10 µM", "quantity": "inhibition", "result": "6.52%"}
{"SMILES": "O=c1nc(-c2ccccn2)sc2ccccc12", "effect on": "ligand displacement", "concentration": "10 µM", "quantity": "inhibition", "result": "22.9%"}
{"SMILES": "O=C(CCCN1CCC(O)(c2ccc(Br)cc2)CC1)c1ccc(F)cc1", "effect on": "binding", "quantity": "kon", "result": "2.67e+06 M⁻¹ s⁻¹"}
{"SMILES": "COc1ccc(N2CCN(CC(O)COc3ccc(C(C)=O)cc3OC)CC2)cc1 (stereo not shown)", "effect on": "enzyme activity", "action": "inhibitor", "concentration": "10 µM", "quantity": "inhibition", "result": "27.4%"}
{"SMILES": "CC(C)c1nc2cc(OCCCCN3CCN(c4cccc5c4OCCN5)CC3)ccc2s1", "effect on": "β-arrestin recruitment", "action": "agonist", "cells": "HTLA", "quantity": "Emax", "result": "36%"}
{"SMILES": "COc1cccc(OC[C@H]2CN(CCN3CCc4ccccc43)CCO2)c1", "effect on": "ligand displacement", "technique": "radioligand", "concentration": "10 µM", "quantity": "inhibition", "result": "31.5%"}
{"SMILES": "Cc1nc2cc(OCCCCN3CCN(c4cccc5c4OCCO5)CC3)ccc2s1", "effect on": "β-arrestin recruitment", "action": "agonist", "cells": "HTLA", "quantity": "Emax", "result": "35%"}
{"SMILES": "FC(F)(F)c1cccc(-c2ccc(CNCCCN3CCOCC3)o2)c1", "effect on": "enzyme activity", "action": "inhibitor", "concentration": "10 µM", "quantity": "inhibition", "result": "48.3%"}
{"SMILES": "COc1ccccc1N1CCN(CCCCN2CCc3ccccc3C2=O)CC1", "effect on": "ligand displacement", "technique": "radioligand", "concentration": "10 µM", "quantity": "inhibition", "result": "97.5%"}
{"SMILES": "Cc1cc(Nc2nccc(C)n2)cc(-c2cnc([C@@]3(O)CC[C@H](C(=O)O)C(C)(C)C3)s2)c1", "effect on": "ligand displacement", "concentration": "10 µM", "quantity": "inhibition", "result": "-3.52%"}
{"SMILES": "CCOc1ccc(CNCC(O)c2ccccc2)cc1Br (stereo not shown)", "effect on": "enzyme activity", "action": "inhibitor", "concentration": "10 µM", "quantity": "inhibition", "result": "36.2%"}
{"SMILES": "O=C(NCc1ncc(C(F)(F)F)cc1Cl)c1ccc2c(c1)C1(CCS(=O)(=O)CC1)[C@@H](C1CC1)N2S(=O)(=O)c1ccc(F)cc1", "effect on": "ligand displacement", "concentration": "10 µM", "quantity": "inhibition", "result": "-8.4%"}
{"SMILES": "CC(=O)Nc1ccc(N2CC(O)=C(c3nc4ccccc4[nH]3)C2=N)cc1", "effect on": "enzyme activity", "action": "inhibitor", "concentration": "10 µM", "quantity": "inhibition", "result": "17.1%"}
{"SMILES": "Cc1cc(NC(=O)c2cccc(S(F)(F)(F)(F)F)c2)cc(-n2ccn3nc(-c4cccnc4)cc23)c1", "effect on": "ligand displacement", "technique": "radioligand", "concentration": "10 µM", "quantity": "inhibition", "result": "12.3%"}
{"SMILES": "O=C(CN1CCO[C@H](COc2ccccc2)C1)N1CCc2ccccc21", "effect on": "ligand displacement", "technique": "radioligand", "concentration": "10 µM", "quantity": "inhibition", "result": "13.6%"}
